Compound activity deposited in PubChem by Broad Institute.
Sampled rows, rich in hits. Any-hit rate of the full collection: about 1.5%.
ERAP1 HTS inh: human ERAP1 aminopeptidase inhibitors, primary screen, biochemical, single point, plate reader; Endoplasmic reticulum aminopeptidase 1 (Homo sapiens), Q9NZ08; recombinant ERAP1, Leu-AMC fluorescence, 60 min; inhibition, % at 10.7 µM; 340,000 tested, 0.15% active;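 active = mean replicate inhibition of at least 30%, or all replicates individually reaching that 30% level; inactive = mean below 30% and not every replicate reaching it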;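 also: 0% = neutral control wells and 100% = L-leucinethiol positive control wells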
S100A4 inh HTS: inhibitors of S100A4-myosin IIA peptide binding, primary screen, biochemical, fluorescence polarization, TAMRA-MyoIIA peptide; Protein S100-A4 (Homo sapiens), P26447; inhibition, % at 10.7 µM; 360,000 tested, 0.14% active; AID 652163, 2013;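 active = mean inhibition of at least 70% across replicates, with every replicate also reaching that level; inconclusive = mean inhibition reaches 70% but some replicates fall short; inactive = mean inhibition below 70%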
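Test system: S100A4 monomer protein; Medium: HEPES pH 7.2 with CaCl2, KCl, NaCl, DTT, Triton; Probe or stimulus: TAMRA-labelled myosin IIA heavy-chain peptide probe, 5 nM; Doses: one dose per compound; Times: polarization read 5 min after assay mix addition, stable 5–60 min; Benchmarks: neutral control DMSO, positive control TFP.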
MLL AF4-AF9 inh: inhibitors of AF4 peptide binding to AF9, primary screen, biochemical, AlphaScreen, biotin-AF4 peptide, FLAG-AF9, single point; Protein AF-9 (Homo sapiens), P42568; inhibition, % at 10 µM; 350,000 tested, 0.47% active;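 active = every replicate reaching a set inhibition limit, whatever the replicate mean, cut at about 25% in these data; inconclusive = mean inhibition reaches that limit but some replicates miss it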;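 also: 0% = plate neutral control median and 100% = total signal loss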
Target sequence (P42568 whole entry, looked up): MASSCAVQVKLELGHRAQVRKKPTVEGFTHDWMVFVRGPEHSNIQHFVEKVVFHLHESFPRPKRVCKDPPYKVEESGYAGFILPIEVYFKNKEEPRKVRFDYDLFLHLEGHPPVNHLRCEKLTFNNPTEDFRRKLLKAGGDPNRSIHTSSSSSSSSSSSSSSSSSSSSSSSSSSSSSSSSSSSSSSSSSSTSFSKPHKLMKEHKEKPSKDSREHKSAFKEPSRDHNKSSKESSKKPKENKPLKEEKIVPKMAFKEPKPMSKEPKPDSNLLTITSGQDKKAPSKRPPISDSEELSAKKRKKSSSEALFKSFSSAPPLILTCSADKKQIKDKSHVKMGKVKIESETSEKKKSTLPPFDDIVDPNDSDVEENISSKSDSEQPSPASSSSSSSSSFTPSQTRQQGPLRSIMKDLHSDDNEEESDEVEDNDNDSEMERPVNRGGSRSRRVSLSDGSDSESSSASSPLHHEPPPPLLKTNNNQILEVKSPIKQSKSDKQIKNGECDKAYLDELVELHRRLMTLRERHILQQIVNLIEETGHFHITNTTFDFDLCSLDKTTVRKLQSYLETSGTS
RAD52 anneal inh: RAD52 DNA annealing inhibitors, primary screen, biochemical, FRET, single point, set 2 | DNA repair protein RAD52 homolog (Homo sapiens), P43351 | recombinant RAD52 DNA annealing, FRET fluorescence | inhibition, % at 18.7 µM | 360,000 tested, 0.46% active | AID 651710, 2012;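 active = every replicate showing at least 50% inhibition; inconclusive = mean inhibition at least 50% but not in every replicate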
INS-1E GSIS act: GLuc luminescence reporter in INS-1E cells, primary screen for activators of glucose-dependent secretion of insulin | activation, % at 16.6 µM | 370,000 tested, 0.61% active | INS-1E GLuc reporter insulin secretion, 2-3 h;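 active = lowest replicate activation of at least 40%, so every replicate reaches that level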;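 also: 0% = median of neutral control wells and 100% = median of IBMX positive control wells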
RAD52 DNA ctr: DNA-binding compounds via dye displacement, dose response, artefact control for RAD52 inhibitor project, biochemical, fluorescence polarization, cherry-pick; shares compounds with RAD52 anneal inh; Salmon sperm DNA/acridine orange FP displacement; AC50, µM; 1,000 tested, 8% active; AID 652128, 2013;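 active = fitted half-maximal concentration for signal loss at or below twice the highest dose tested, in every separate run, actives reach about 64 µM in these data; inconclusive = runs disagree, or flat partial signal loss, or poor fit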
Starred values were filed as active, the others as inactive; i = inactive; ? = inconclusive; / = no result shown; ! = not confirmed by another sample.

SMILES	ERAP1 HTS inh	S100A4 inh HTS	MLL AF4-AF9 inh	RAD52 anneal inh	INS-1E GSIS act	RAD52 DNA ctr
Cc1ccc2c(c1)c1c3n2CCN(CC(O)CNC(C)C)C3CCC1 (stereo not given)	6	1	20	82*	6	i
CCCCNC(=S)Nc1ccc2nc(N3CCN(CC)CC3)cc(C)c2c1	-5	2	18	57*	-4	i
O=C(C1CCCC1)N1C[C@H]2[C@@H](c3ccccc31)[C@@H](CO)N2C(=O)Cc1ccccn1	1	1	1	-42	-15	/
O=S(=O)(NC[C@@H]1CC[C@H]2[C@H](CN2Cc2cccc(-c3ccccn3)c2)O1)c1ccccc1	-5	13	0	0	/	/
CCC(C)(C)c1ccc(OCCCC[n+]2cccc(C)c2C)c(C(C)(C)CC)c1	19	-5	22	66*	/	i
CCC[C@@H](CN1CCC[C@H]1CN1C(N)=NC[C@H]1CC(C)C)N1C[C@@H](Cc2ccccc2)N(CCCC2CCCC2)C1=N	0	2	16	58*	-15	i
Cc1ccc(S(=O)(=O)N(C)C)cc1NC(=O)CSc1ncc(C(F)(F)F)cc1Cl	-7	-5	0	-5	-26	/
COc1ccccc1NC(=O)N[C@@H]1CC[C@@H](CCNC(=O)Cc2ccccn2)O[C@@H]1CO	2	7	0	-25	19	/
CCN1CCN(c2cc(C)c3cc(NC(=O)c4cccs4)ccc3n2)CC1	1	7	?	63*	4	i
CCCCCCCCCCCCCCCC[n+]1cccc(C(=O)N(CC)CC)c1	68*	-3	4	88*	/	i
COc1cccc(-c2cc3nc(NCCN4CCCC4)n(C)c(=O)c3s2)c1	-5	-5	3	89*	-4	i
Cc1ccccc1Cn1c2ccccc2c2cnn(CC(=O)NCCCN3CCN(C)CC3)c(=O)c21	-1	-4	15	71*	20	i
COc1ccc2c3c(n(C)c2c1)[C@@H](CO)NCC31CN(Cc2ccncc2)C1	/	/	/	/	2	/
CN(C)c1ccc(NC(=O)CN2CCC(NC(=O)C3CCCCC3)CC2)cc1	-1	1	51*	72*	-2	i
COc1ccc(NC(=O)Nc2ccc3c(c2)CC(=O)N([C@@H](C)CO)C[C@H](C)[C@H](CN(C)Cc2ccc4c(c2)OCO4)O3)cc1	2	7	0	5	-15	/
COc1cc(C(=O)NC2CCN(C)CC2)ccc1Nc1ncc2c(n1)N(C1CCCCC1)CCC(=O)N2C	-3	2	1	97*	14	i
C=CCSc1nc2sc(C)c(C)c2c(=O)n1CC=C	/	/	/	/	-4	/
Cc1ccccc1S(=O)(=O)N1CC[C@@H]2[C@H](CO)Nc3ccc(-c4cccc(F)c4)cc3[C@@H]21	/	/	3	/	6	/
CC(=O)N(C)C[C@H]1Oc2ccc(N(S(C)(=O)=O)S(C)(=O)=O)cc2C(=O)N(C)C[C@@H]1C	/	/	/	/	8	/
O=C(C[C@@H]1C=C[C@@H](NC(=O)c2ccncc2)[C@H](CO)O1)Nc1ccccc1	2	5	-4	-14	551	/
CO[C@H]1CN(C)C(=O)c2cc(NC(=O)CC(F)(F)F)ccc2OC[C@@H](C)NC[C@H]1C	3	2	-9	-177	4	/
COc1ccc2oc(C(=O)NCCc3ccccc3)c(C)c2c1	6	0	-4	-17	2	/
COc1ccc2c3c([nH]c2c1)[C@@H](CO)N(Cc1ccccn1)CC31CN(C(=O)c2ccccn2)C1	/	25	-1	/	-9	/
Cc1cc(C)c2c(=N)c3ccccc3n(CCCCCCCCn3c4ccccc4c(=N)c4c(C)cc(C)nc43)c2n1	15	0	?	67*	42	16µM*
CCC(=O)N1[C@H](CO)[C@@H](c2ccccc2)C12CN(C(=O)c1ccc(F)cc1)C2	-3	0	-3	-2	-7	/
